Test results published in PubChem BioAssay AID602126 (Broad Institute, 2011).
Calls of active or inactive are those of the source.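 The calls were made as follows: active = compounds cutting cell ATP light whose fitted AC50 is at most double the top dose tried; inconclusive = flat moderate signal loss, or an unreliable curve fit; inactive = the rest.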

System: not listed separately
Assay: ldlA[mSR-BI] cell viability loss – CellTiter-Glo luminescence, 24 h, dry powder, set 5, cytotoxicity control for SR-BI HDL uptake inhibitor project, dose response (AID 602126)
Conditions: ldlA[mSR-BI] CHO cells viability, CellTiter-Glo ATP luminescence, 24 h; at 35 µM (top of the series)
Outline: (§1)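 material = ldlA[mSR-BI] cells | quantity = 4,000 cells per well | times = 24 h compound exposure at 37 °C, then 10 min with detection reagent | signal = luminescence of cellular ATP via CellTiter-Glo luciferase reagent | read-out = IC50 of cell viability from ATP-dependent luminescence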
For `CCOC(=O)Nc1cccc(NC(=O)c2cc(OC)cc(OC)c2)c1`, the activity change, negative = cytotoxicity was -19.4% (inactive). In the case of `Cc1cc(C(=O)C(C)OC(=O)C2=NNC(=O)CC2)c(C)n1-c1ccc(OC(F)F)cc1` (stereo unspecified), the activity change, negative = cytotoxicity is reported as -26.5% (inactive). With `COc1ccc(-c2nnn(CC(=O)N(C3CC3)C(C)C(=O)NC3CCCC3)n2)cc1OC` (stereo unspecified) the activity change, negative = cytotoxicity was -16% (inactive). In the case of `COc1ccc(-c2nnn(CC(=O)N(C)C(C)C(=O)NC3CCCC3)n2)cc1OC` (stereo unspecified), the activity change, negative = cytotoxicity is reported as -6.96% (inactive). With `C[C@H]1CN([C@@H](C)CO)C(=O)c2cccc(NC(=O)Nc3ccccc3)c2O[C@@H]1CN(C)Cc1ccc(Cl)c(Cl)c1` the activity change, negative = cytotoxicity was -98.2% (inactive). For `Cc1ccc(-c2nnc(N3CCC(C)CC3)c3ccccc23)cc1C`, the activity change, negative = cytotoxicity was -8.22% (inactive).

System: ldlA[mSR-BI] CHO cells viability, CellTiter-Glo ATP luminescence, 24 h
Assay: as above
Conditions: not given
Outline: as §1
`CC(C(=O)NC1CCCC1)N(C(=O)Cn1nnc(-c2ccc3c(c2)OCO3)n1)C1CCCCC1` (stereo unspecified) gave an AC50 of 53 µM. With `CCC(=O)N1CCc2cc(-c3csc(NC(=O)c4cc(OC)cc(OC)c4)n3)ccc21` the AC50 was > 70 µM (inactive). For `COc1cc(OC)cc(C(=O)Nc2nc(-c3ccc4c(c3)CCN4C(C)=O)cs2)c1`, the AC50 was > 70 µM (inactive). For `C[C@H]1CN([C@@H](C)CO)C(=O)c2cc(NC(=O)Cc3cn(C)c4ccccc34)ccc2O[C@@H]1CN(C)S(=O)(=O)c1ccc(Cl)cc1`, the AC50 was > 70 µM (inactive). For `C[C@H](CO)N1C[C@H](C)[C@H](CN(C)S(=O)(=O)c2ccc(F)cc2)Oc2ccc(NC(=O)Cc3cn(C)c4ccccc34)cc2C1=O`, the AC50 was > 70 µM (inactive). With `C[C@H]1CN([C@@H](C)CO)C(=O)c2cc(NC(=O)Nc3ccccc3)ccc2O[C@@H]1CN(C)Cc1ccc(Cl)c(Cl)c1` the AC50 was 57 µM. `O=C(Nc1cc(C(F)(F)F)ccc1Cl)c1ccccc1NS(=O)(=O)c1ccc(Cl)cc1` gave an AC50 of 0.285 µM. In the case of `O=C(CN(C(=O)Cn1nnc(-c2ccc3c(c2)OC(F)(F)O3)n1)C1CCCCC1)NC1CCCC1`, the AC50 is reported as > 70 µM (inactive). With `COc1ccc(-c2nc(CC(=O)N(C3CCCCC3)C(C)C(=O)NC3CCCC3)cs2)cc1OC` (stereo unspecified) the AC50 was 67 µM. With `C[C@H](CO)N1C[C@H](C)[C@@H](CN(C)S(=O)(=O)c2ccc(Cl)cc2)Oc2ccc(NC(=O)Cc3cn(C)c4ccccc34)cc2C1=O` the AC50 was > 70 µM (inactive). Compound `O=C(Nc1ccc(-c2nc3ccc(NC(=O)c4ccc(Cl)cc4)cc3[nH]2)cc1)c1ccc(Cl)cc1` has an AC50 of 1.3 µM. For `C[C@@H]1CN([C@H](C)CO)C(=O)c2cc(NC(=O)Cc3cn(C)c4ccccc34)ccc2O[C@@H]1CN(C)S(=O)(=O)c1ccc(Cl)cc1`, the AC50 was > 70 µM (inactive). For `CCC(=O)N1CCc2cc(-c3csc(NC(=O)c4cccc(OC(F)(F)F)c4)n3)ccc21`, the AC50 was > 70 µM (inactive). For `C[C@@H]1CN([C@H](C)CO)C(=O)c2cc(NC(=O)Cc3cn(C)c4ccccc34)ccc2O[C@H]1CN(C)S(=O)(=O)c1ccccc1`, the AC50 was 49.8 µM. For `CCC(=O)N1CCc2cc(-c3csc(NC(=O)c4cc(OC)c(OC)c(OC)c4)n3)ccc21`, the AC50 was > 70 µM (inactive). Compound `O=C(Nc1ccccc1Cl)c1ccccc1NS(=O)(=O)c1ccccc1` has an AC50 of 37.2 µM. In the case of `CCC(=O)Nc1ccc(-c2csc(N)n2)cc1`, the AC50 is reported as > 70 µM (inactive). In the case of `O=C(CN(C(=O)Cn1nnc(-c2ccc3c(c2)OCO3)n1)C1CCCCC1)NC1CCCC1`, the AC50 is reported as > 70 µM (inactive). Work on `CCC(=O)N1CCc2cc(-c3csc(NC(=O)C4CCCO4)n3)ccc21` (stereo unspecified) yielded an AC50 of 46.5 µM. With `N#Cc1sc2nc(C3CC3)cc(-c3ccc(Cl)cc3)c2c1N` the AC50 was 63.1 µM. `CC(C(=O)NC1CCCC1)N(C(=O)Cn1nnc(-c2ccc(Cl)c(Cl)c2)n1)C1CCCCC1` (stereo unspecified) showed an AC50 of 37 µM. For `C[C@H]1CN([C@@H](C)CO)C(=O)c2cccc(NC(=O)Nc3ccccc3)c2O[C@@H]1CN(C)Cc1ccccc1`, the AC50 was > 70 µM (inactive). `COc1cccc(-c2csc(N3CCN(C(=S)Nc4cccc(Cl)c4)CC3)n2)c1` showed an AC50 of 51.7 µM. In the case of `O=C(CN(C(=O)Cn1nnc(-c2ccc(Cl)c(Cl)c2)n1)C1CCCCC1)NC1CCCC1`, the AC50 is reported as 46.2 µM. With `COc1cc(OC)cc(C(=O)Nc2nc(-c3ccc4c(c3)CCN4C(=O)CN(C)C)cs2)c1` the AC50 was 20.2 µM. In the case of `COc1ccc([C@H]2CC(=O)C=C(c3cccc4c3sc3ccccc34)C2)cc1OC`, the AC50 is reported as > 70 µM (inactive). With `C[C@H]1CN([C@@H](C)CO)C(=O)c2cc(NC(=O)Cc3cn(C)c4ccccc34)ccc2O[C@H]1CN(C)S(=O)(=O)c1ccc(Cl)cc1` the AC50 was > 70 µM (inactive). For `CCOc1ccccc1/C=C/c1onc(C)c1S(=O)(=O)N1CCC(C(=O)NC(C)(C)C)CC1`, the AC50 was > 70 µM (inactive). In the case of `CC(C(=O)NC1CCCC1)N(C(=O)Cn1nnc(-c2cccc(F)c2)n1)C1CCCCC1` (stereo unspecified), the AC50 is reported as > 70 µM (inactive). Work on `CCCCCCC1CCC/C1=N\NC(N)=S` (stereo unspecified) yielded an AC50 of 2.13 µM. For `COc1cc(OC)cc(C(=O)Nc2nc(-c3ccc4c(c3)CCN4)cs2)c1`, the AC50 was 46.5 µM. With `CCC(=O)N1CCc2cc(-c3csc(NC(=O)c4cccc(OC)c4)n3)ccc21` the AC50 was > 70 µM (inactive). `O=C(Nc1cc(Cl)ccc1Cl)c1cc(Cl)ccc1NS(=O)(=O)c1ccc(Cl)c([N+](=O)[O-])c1` gave an AC50 of 17.3 µM. With `COc1ccc(-c2nnn(CC(=O)N(CC(=O)NC3CCCC3)C3CCCCC3)n2)cc1OC` the AC50 was > 70 µM (inactive). Work on `C=CCN1CCc2cc(-c3csc(NC(=O)c4ccco4)n3)ccc21` yielded an AC50 of 57.7 µM.
